Compound activity: PubChem, several laboratories
Shown are actives, neighbours in structure and some others; about 1.2% of the full set was active somewhere.
procasp3 activ = procaspase-3 (human) activation; P42574; hit rate 0.11% among 330,000; recombinant procaspase-3 D3A, Ac-DEVD-pNA absorbance 405 nm; activation, % at 8.5 µM; AID 463141;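 active = activation above the mean of all tested compounds plus 3 SD, cut at about 21% in these data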;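 also: 0% = DMSO alone and 100% = DMSO wells spiked with extra 5 µM PC-3 D3A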
Target sequence (P42574 whole entry D9A/D28A/D175A): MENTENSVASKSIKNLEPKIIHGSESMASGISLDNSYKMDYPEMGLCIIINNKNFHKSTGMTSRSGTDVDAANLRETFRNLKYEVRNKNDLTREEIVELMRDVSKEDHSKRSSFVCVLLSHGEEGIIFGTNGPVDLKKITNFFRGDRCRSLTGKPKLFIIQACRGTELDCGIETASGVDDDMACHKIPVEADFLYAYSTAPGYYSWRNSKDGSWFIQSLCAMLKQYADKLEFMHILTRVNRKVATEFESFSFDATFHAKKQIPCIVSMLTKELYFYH
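Test system: Procaspase-3 D3A mutant; medium: Zinc-free HEPES/NaCl buffer with 0.01% Triton X-100 at pH 7.4; reagent: DEVD-pNA substrate; doses: one concentration, 8.5 µM nominal, 0.8% DMSO; times: 1 h preincubation plus 2 h reaction at 25 °C; signal: Epi-absorbance at 405 nm of released p-nitroaniline, 0 and 120 min; replicates: singlicate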
Rce1 inh = blocks yeast Ras-converting enzyme; hit rate 0.27% among 290,000; calls only; yeast membranes, quenched prenylated peptide cleavage fluorescence; AID 2563; Q03530;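 active = fall in fluorescence gain of 50% or more versus controls, with final raw signal at or below 3038400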;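 also: plate controls were neutral control wells for no effect and wells lacking membranes for full effect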
FXN GAA850 act = frataxin GAA850 promoter activation. HEK293 lucGAA850 FXN promoter luciferase reporter, 24 h; percent of 10 µM SAHA response. activation, % at 6 µM. hit rate 0.56% among 360,000;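 active = activation above the average of all compounds screened plus 3 SD, cutoff fixed separately per campaign, cut at about 7.5% in these data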;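 also: 0% = DMSO wells and 100% = 10 µM SAHA wells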
pCIP destab = compounds decreasing mouse p/CIP protein stability; F442A p/CIP-EGFP cells, EGFP fluorescence, 16 h; hit rate 0.01% among 290,000; decrease of EGFP signal, % at 10 µM;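 active = EGFP signal decrease of at least 30% at 10 µM or well 3 SD below plate mean, unless failing retest; inactive = the rest, including hits failing retest or dose response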
Hep lipid drop = modulators of hepatic lipid droplet formation | AML12 mouse hepatocytes, oleate lipid droplets, BODIPY imaging | inhibition, % at 6.5 µM | hit rate 0.4% among 240,000 | AID 1656;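 active = lipid droplet intensity inhibited by at least 50%, with more than 500 cells counted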
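Test system: AML12 mouse liver cells; schedule: overnight exposure; technique: high-content imaging of BODIPY-stained droplets and DAPI nuclei; read-out: % inhibition of corrected integrated BODIPY droplet signal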
proCasp7 act = counter-screen: procaspase-7 (human) activation. P55210. activation, % at 8.5 µM. AID 463210. recombinant procaspase-7, Ac-DEVD-pNA absorbance 405 nm; D23A/D198A/D206A triple mutant, cannot self-cleave; scale: DMSO 0, 5 µM enzyme 100. hit rate 0.093% among 330,000;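 active = percent activation above the screen-wide mean plus 3 SD, cut at about 25% in these data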
Target sequence (P55210 whole entry D23A/D198A/D206A): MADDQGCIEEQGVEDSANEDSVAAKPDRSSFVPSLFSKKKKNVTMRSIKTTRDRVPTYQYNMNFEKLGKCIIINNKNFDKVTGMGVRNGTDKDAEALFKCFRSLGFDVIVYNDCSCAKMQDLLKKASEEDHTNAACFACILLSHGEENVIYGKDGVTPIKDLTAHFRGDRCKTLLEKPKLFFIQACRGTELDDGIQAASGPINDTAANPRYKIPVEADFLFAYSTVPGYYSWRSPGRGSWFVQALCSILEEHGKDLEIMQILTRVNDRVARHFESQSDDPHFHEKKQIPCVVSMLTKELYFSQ
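Assay system – Uncleavable procaspase-7 mutant enzyme · Quantity – 2 µM procaspase-7 mutant as dispensed · Times – 1 h preincubation, 2 h reaction · Dosing – single nominal 8.5 µM compound dose, 0.8% DMSO final · Buffer or medium – Zinc-free 50 mM HEPES buffer, pH 7.4, with NaCl and Triton X-100 · Detection – Epi-absorbance of released pNA at 405 nm, two timepoints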
proCasp7 act trip = counter-screen for procaspase-3 activators: activators of human procaspase-7 | activation, % at 8.5 µM | recombinant procaspase-7, Ac-DEVD-pNA absorbance; asp23/198/206-to-Ala mutant, cannot self-cleave | 210 tested, under 10 active | shares compounds with procasp3 activ | AID 488941;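 active = mean activation above a set limit taken from an earlier procaspase-7 screen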;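 also: 0% = DMSO wells and 100% = DMSO plus 5 µM procaspase-7 enzyme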
procasp3 conf = confirmation of human procaspase-3 activators; shares compounds with procasp3 activ; hit rate 10% among 210; activation, % at 8.5 µM; recombinant PC-3 D3A, Ac-DEVD-pNA absorbance 405 nm; 100% is higher-enzyme control;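 active = mean activation above a set limit carried over from the earlier primary screen, cut at about 22% in these data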
* marks the source's active call; other numbers are inactive results; i = inactive; ? = inconclusive; . = no result given.

SMILES | procasp3 activ | Rce1 inh | FXN GAA850 act | pCIP destab | Hep lipid drop | proCasp7 act | proCasp7 act trip | procasp3 conf
CCOc1ccc(C(=O)C[n+]2ccc(C(=O)NCc3ccccc3)cc2)cc1 | 33* | i | 1 | 6 | 6 | 7 | 5 | 7
CC1CCCN(C(=O)COc2ccc3c(c2)OCO3)C1 (centres undefined) | 1 | i | 3 | 14 | -2 | 7 | . | .
COC(=O)C1=CN(CC2CCCO2)C=C(C(=O)OC)C1c1ccsc1 (centres undefined) | -2 | ? | 0 | 15 | . | 4 | . | .
Cc1sc(NC(=O)CCCC(=O)O)c(C#N)c1C | 22* | i | 1 | -5 | 2 | -8 | -7 | -1
Nc1nnnn1/N=C/c1ccccc1OCc1ccc(Cl)cc1 | 6 | i | 0 | -4 | 16 | 10 | . | .
COc1ccccc1NC(=O)C(=O)c1cn(CC(=O)N2CCOCC2)c2ccccc12 | 22* | i | 5 | -2 | 8 | 2 | 3 | 3
CC1C(=O)N2CCCc3cc(S(=O)(=O)Nc4ccccc4C(N)=O)cc1c32 (centres undefined) | -9 | i | 2 | . | . | 16 | . | .
Cc1ccc(N2C(=O)C3C(C(=O)c4ccccc4)=NN(c4ccccc4)C3C2=O)cc1 (centres undefined) | 7 | i | 1 | -20 | -12 | 18 | . | .
COc1ccc(S(=O)(=O)N2CCOC2CNC(=O)C(=O)NCCN2CCOCC2)cc1C (centres undefined) | 4 | i | 0 | 11 | -14 | 9 | . | .
CCc1cc2c(CN(C)Cc3ccccc3F)cc(=O)oc2cc1O | 46* | i | 2 | -13 | 4 | 21 | -22 | -16
CCN(CC)C1CCN(C(=O)c2ccc(OC3CCN(Cc4ccccn4)CC3)cc2)C1 (centres undefined) | -3 | i | 1 | -6 | -4 | -4 | . | .
CCc1ccc(N2CCN(C(=O)N3CCOCC3)CC2)cc1 | 24* | i | 3 | -5 | 1 | 11 | 3 | 5
COc1ccc(C2=C/C(=C\c3cccc(OC(C)=O)c3)C(=O)O2)cc1 | 35* | i | 3 | -14 | -6 | -13 | -34 | -13
Cc1ccc(C)c(C(=O)COc2ncnc3ccccc23)c1 | 48* | i | 1 | 0 | -6 | 0 | 1 | 6
N=c1oc2ccccc2cc1-c1nc(-c2ccccc2)cs1 | 43* | i | 3 | 1 | 19 | 21 | -21 | -15
O=C1C(Cl)=C(NCC2CCCO2)C(=O)N1c1cccc(Cl)c1Cl (centres undefined) | 6 | i | 1 | 2 | . | 22 | . | .
O=C(CCC(=O)N1CCOCC1)NCCc1ccc(Cl)cc1Cl | -2 | i | 0 | 2 | -11 | -2 | . | .
OC[C@@H]1[C@@H](c2ccc(Cl)cc2)C(c2ccccc2)=NN1c1ccccc1 | 22* | . | 3 | . | . | 20 | -21 | -12
COc1ccc(C2=NC(=O)/C(=C\c3cc(OC)c(OC)c(OC)c3)O2)cc1 | 26* | . | 0 | -32 | -2 | 23 | 27* | 33*
O=C(O)CCc1nc2ccccc2n(CCc2ccccc2)c1=O | 2 | i | 0 | -3 | . | 1 | . | .
CC(=O)NC(c1ccc(F)c(F)c1)c1nc(-c2cc3ccccc3o2)cs1 (centres undefined) | . | . | -1 | . | . | . | . | .
COc1ccc(-c2oc(=O)c3cc(OC)c(OC)cc3c2-c2cc(F)cc(OC)c2)cc1 | -2 | . | 0 | . | . | 8 | . | .
Cc1c(C)c2ccc(OC(C)C(=O)NCc3ccccn3)cc2oc1=O (centres undefined) | 23* | ? | 0 | 9 | -23 | -7 | 2 | 6
COc1cc2sc3ccc(C#CC4(O)CCCCC4)cc3c(=O)c2cc1OC | 70* | i | 3 | . | . | 25 | -22 | -13
COc1cc(NC(=O)c2ccc(-c3ccc(F)c(F)c3)c3ccoc23)cc(OC)c1OC | . | . | -2 | . | . | . | . | .
SMILES | procasp3 activ | Rce1 inh | FXN GAA850 act | pCIP destab | Hep lipid drop | proCasp7 act | proCasp7 act trip | procasp3 conf
CCCNC(=O)c1ccc2c(=O)c(O)c(-c3ccc(C)cc3)[nH]c2c1 | 100* | i | 3 | -22 | . | 20 | 21 | 29*
C=C(C)CSc1nnc2n(N)c(=O)c3ccccc3n12 | 22* | i | 2 | 2 | -3 | 5 | 0 | 4
CCN(Cc1ccccc1)S(=O)(=O)c1ccc(OC)cc1 | -3 | i | 1 | -16 | 2 | -4 | . | .
CCCNC(=O)c1ccc2c(=O)c(O)c(-c3ccc(OC)cc3)[nH]c2c1 | 119* | i | 2 | -16 | . | -2 | -2 | 1
COC(=O)C1=CN(CC2CCCO2)C=C(C(=O)OC)C1c1ccccc1C(F)(F)F (centres undefined) | 23* | . | 0 | 12 | . | 15 | -20 | -11
Cc1ccc(Nc2nc(N)c([N+](=O)[O-])c(NCCO)n2)cc1C | -1 | i | 5 | 1 | -8 | -4 | . | .
CCOc1ccc(-c2c(C(=O)N/N=C/c3c[nH]c4ccccc34)nnn2-c2nonc2N)cc1 | -2 | i | -1 | -2 | -47 | 5 | . | .
COc1ccc(CC(N)c2csc(Nc3ccc(C(=O)c4ccccc4)cc3)n2)cc1 (centres undefined) | . | . | -5 | . | . | . | . | .
O=c1c(O)c(-c2cccs2)oc2ccccc12 | 27* | i | 2 | -264 | 4 | 15 | 1 | 5
O=C(NN1C(=O)C2C3C=CC(C3)C2C1=O)c1cccc(Cl)c1 (centres undefined) | 24* | i | 0 | -7 | -5 | -8 | 4 | 3
CCc1ccc(S(=O)(=O)N2CCN(C(=O)C3CCN(C(C)=O)CC3)CC2)cc1 | 2 | i | 2 | 11 | 8 | 9 | . | .
O=[N+]([O-])c1cc(Cl)ccc1N1CCCC1 | -4 | i | 2 | 2 | 6 | -1 | . | .
Cc1ccc(S(=O)(=O)CC(=O)Nc2cccc(C)n2)cc1 | 23* | i | 0 | 1 | 7 | 5 | 2 | 5
CCOc1ccc(-n2c(SCc3ccc(C#N)cc3)nnc2-c2cccnc2)cc1 | -2 | i | 5 | 7 | . | -2 | . | .
Cc1cccc(CS(=O)(=O)c2nnc([C@H](Cc3ccccc3)NC(=O)OC(C)(C)C)o2)c1 | -21 | i | 4 | -8 | . | -10 | . | .
O=C(Nc1ccccc1)c1cc(C2CCCCN2C(=O)c2ccc3c(c2)CCO3)on1 (centres undefined) | . | . | 0 | . | . | . | . | .
COC(=O)C1=C(CS(=O)(=O)c2cc(OC)ccc2OC)NC(=O)NC1c1ccc(O)c(OC)c1 (centres undefined) | 0 | i | 0 | -6 | -5 | 0 | . | .
